Published values from different studies.
Protocols differ between the studies behind these lines. In brackets after ≈: the same amount, converted by molar mass.

NCC[C@H](O)C(=O)N[C@@H]1C[C@H](N)[C@@H](O[C@H]2O[C@H](CN)[C@@H](O)[C@H](O)[C@H]2O)[C@H](O)[C@H]1O[C@H]1O[C@H](CO)[C@@H](O)[C@H](N)[C@H]1O  MIC50 (Mycobacterium tuberculosis variant bovis BCG; microbial growth; BCG): 0.32 µg/mL (≈ 0.546 µM)
C[C@H]1COc2c(N3CCN(C)CC3)c(F)cc3c(=O)c(C(=O)O)cn1c23  MIC (Klebsiella pneumoniae; microbial growth; ATCCBAA1705; drug-resistant strain): > 8 µg/mL
[H]/N=C(/N)N[C@H]1[C@H](O)[C@@H](O)[C@H](O[C@@H]2O[C@@H](C)[C@](O)(C=O)[C@H]2O[C@@H]2O[C@@H](CO)[C@H](O)[C@@H](O)[C@@H]2NC)[C@@H](N/C(N)=N\[H])[C@@H]1O  MIC (Klebsiella pneumoniae; microbial growth, broth dilution; ATCC43816): 2 µg/mL (≈ 3.44 µM)
Clc1nc[n]([Au][PH](c2ccccc2)(c2ccccc2)c2ccccc2)c1Cl  IC50 (IMR-90; cell growth or viability, MTT; 48 h): 54.9 µM
c1ccc([Se][Au]=[c]2n(C3CCCCC3)ccn2C2CCCCC2)cc1  IC50 (HT-29; cell growth or viability, crystal violet): 1.1 µM
N#Cc1nc[n]([Au][PH](c2ccccc2)(c2ccccc2)c2ccccc2)c1C#N  IC50 (IMR-90; cell growth or viability, MTT; 48 h): 64 µM
NNC(=O)c1ccncc1  MIC90 (Mycobacterium tuberculosis variant bovis BCG; microbial growth; BCG): 0.24 µg/mL (≈ 1.75 µM)
N.N.[Cl][Pt][Cl]  inhibition (CA46; cell growth or viability, ATP luminescence; 10 µM, 72 h): 95%
C[C@@H](O)[C@H]1C(=O)N2C(C(=O)O)=C(S[C@@H]3CN[C@H](C(=O)N(C)C)C3)[C@H](C)[C@H]12  MIC (Klebsiella pneumoniae; microbial growth; ATCCBAA1705; drug-resistant strain): > 8 µg/mL
